In brackets after ≈: the same amount, converted by molar mass. Activity calls are given as the source filed them. The calls are words filed in the database; no cut-off is given here.
Columns and labels:
Klebsiella pneumoniae = assay: Antimicrobial activity against Klebsiella pneumoniae ATCC 33495 at >200 ug/ml by microbroth dilution method; format: functional
Escherichia coli [1] = assay: Antimicrobial activity against Escherichia coli K-12 by microbroth dilution method; format: functional
Staphylococcus aureus [2] = assay: Antimicrobial activity against methicillin-sensitive Staphylococcus aureus ATCC 29213 by microbroth dilution method; format: functional
Enterococcus faecalis = assay: Antimicrobial activity against Enterococcus faecalis ATCC 33186 by microbroth dilution method; format: functional
DNA gyrase = DNA gyrase (Escherichia coli, UniProt P0AES4+P0AES6); assay: Inhibition of Escherichia coli DNA gyrase assessed as supercoiled plasmid DNA formation after 30 mins by electrophoretic analysis; format: protein-complex assay
[3] = Inhibition of Escherichia coli topoisomerase 4 assessed as inhibition of decatenation of catenated kinetoplast DNA after 30 mins by electrophoretic analysis
[4] = test system: Mycobacterium tuberculosis; assay: Antimicrobial activity against Mycobacterium tuberculosis H37Rv by microbroth dilution method; format: functional
Staphylococcus aureus [5] = assay: Antimicrobial activity against methicillin-resistant Staphylococcus aureus NRS 70 by microbroth dilution method; format: functional
Escherichia coli [6] = assay: Antimicrobial activity against tolC-deficient Escherichia coli by microbroth dilution method; format: functional
Pseudomonas aeruginosa = assay: Antimicrobial activity against Pseudomonas aeruginosa PAO1 at >200 ug/ml by microbroth dilution method; format: functional
[7] = Inhibition of purified recombinant Escherichia coli topoisomerase 1 assessed as relaxation of supercoiled plasmid DNA after 30 mins by electrophoretic analysis
Vero = assay: Cytotoxicity against african green monkey Vero cells assessed as reduction in cell viability by MTT assay; format: cell-based; conditions: Chlorocebus sabaeus
Procedure, shortened: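 Vero kidney epithelial cells (ATCC CCL-81) in DMEM/10% FBS, trypsinized, seeded near 10% confluence, left overnight to adhere; medium swapped for DMEM/FBS with 2-fold serial compound dilutions.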

[8] = Selectivity index, ratio of CC50 for african green monkey Vero cells to IC50 for methicillin-resistant Staphylococcus aureus NRS 70; format: functional
Procedure, shortened: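 Vero kidney epithelial cells were grown in DMEM/10% FBS, trypsinized, seeded at about 10% confluence and left overnight to adhere. They were then exposed to 2-fold serial compound dilutions in DMEM/FBS, and viability was read by MTT after overnight solubilization. SI = cytotoxic IC50 divided by MIC against MRSA.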

Staphylococcus aureus [9] = assay: Bactericidal activity against Staphylococcus aureus Newman assessed as log reduction in bacterial cell count at 4 times MIC at 6 hrs by time-kill assay relative to control; format: functional
[10] = Solubility of the compound in DMEM/FBS medium; format: physicochemical
Procedure, shortened: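 Solubility limit estimated from 2-fold serial dilutions in DMEM with 5% FBS kept overnight at 37 °C; highest concentration with no visible precipitate taken.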

Staphylococcus aureus [11] = assay: Antimicrobial activity against Staphylococcus aureus Newman; format: functional
Staphylococcus aureus [12] = assay: Disruption of membrane potential in Staphylococcus aureus Newman assessed as […] at 4 times MIC using DiOC2(3) probe by fluorescence assay; format: functional
Procedure, shortened: (§1)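 S. aureus Newman grown to OD600nm ≈ 0.3 in Mueller–Hinton II, stained with DiOC2(3) and run on flow cytometry; red/green fluorescence ratio gives membrane potential. CCCP positive control, vancomycin negative control.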

Staphylococcus aureus [13] = assay: Disruption of membrane potential in Staphylococcus aureus Newman assessed as […] using DiOC2(3) probe by fluorescence assay; format: functional; procedure, shortened: as §1
Staphylococcus aureus [14] = assay: Bacteriostatic activity against Staphylococcus aureus Newman assessed as log reduction in bacterial cell count at 4 times MIC up to 24 hrs by time-kill assay relative to control; format: functional
Staphylococcus aureus [15] = assay: Bactericidal activity against Staphylococcus aureus Newman assessed as log reduction in bacterial cell count at 4 times MIC up to 24 hrs by time-kill assay relative to control; format: functional
Staphylococcus aureus [16] = assay: Bactericidal activity against Staphylococcus aureus Newman assessed as log reduction in bacterial cell count at MIC up to 24 hrs by time-kill assay relative to control; format: functional

SMILES | MIC (Klebsiella pneumoniae) [µg/mL] | MIC (Escherichia coli [1]) [µg/mL] | MIC (Staphylococcus aureus [2]) [µg/mL] | MIC (Enterococcus faecalis) [µg/mL] | IC50 (DNA gyrase) [µM] | IC50 [3] [µM] | MIC [4] [µg/mL] | MIC (Staphylococcus aureus [5]) [µg/mL] | MIC (Escherichia coli [6]) [µg/mL] | MIC (Pseudomonas aeruginosa) [µg/mL] | IC50 [7] [µM] | IC50 (Vero) [µg/mL] | Selectivity Index [8] | solubility [10] [µg/mL] | Activity (Staphylococcus aureus [12]) | Activity (Staphylococcus aureus [13]) | other results
CCCCCCCCOc1cc(O)cc(O)c1C(=O)C(C)CC (racemic) | > 200 | > 200 | 1.56 (≈ 4.84 µM) | 0.78 (≈ 2.42 µM) | > 1000 | 30 | 100 (≈ 310 µM) | 1.56 (≈ 4.84 µM) | > 200 | > 200 | > 500 | – | – | – | – | – | –
C=CCOc1ccccc1/C=C/C(=O)c1ccc(O)cc1O | > 200 | > 200 | 6.25 (≈ 21.1 µM) | 12.5 (≈ 42.2 µM) | – | 250 | 200 (≈ 675 µM) | 0.39 (≈ 1.32 µM) | 3.13 (≈ 10.6 µM) | > 200 | > 500 | 21.2 (≈ 71.5 µM) | 54.4 | > 200 | – | – | LCK (Staphylococcus aureus [9]): 6
CN[C@H](CC(C)C)C(=O)N[C@H]1C(=O)N[C@@H](CC(N)=O)C(=O)N[C@H]2C(=O)N[C@H]3C(=O)N[C@H](C(=O)N[C@H](C(=O)O)c4cc(O)cc(O)c4-c4cc3ccc4O)[C@H](O)c3ccc(c(Cl)c3)Oc3cc2cc(c3O[C@@H]2O[C@H](CO)[C@@H](O)[C@H](O)[C@H]2O[C@H]2C[C@](C)(N)[C@H](O)[C@H](C)O2)Oc2ccc(cc2Cl)[C@H]1O [VANCOMYCIN] | > 200 | 100 (≈ 69 µM) | 0.39 (≈ 0.269 µM) | 0.78 (≈ 0.538 µM) | – | – | – | < 0.2 | 100 (≈ 69 µM) | > 200 | – | – | – | – | inactive | – | MIC (Staphylococcus aureus [11]): 0.8 µg/mL (≈ 0.552 µM)
CC(C)=CCCC(C)CC1CC(=O)c2c(O)cc(O)cc2O1 (stereo unspecified) | > 200 | > 200 | – | 6.25 (≈ 20.5 µM) | – | – | 200 (≈ 657 µM) | 3.13 (≈ 10.3 µM) | 1.56 (≈ 5.13 µM) | > 200 | – | 27 (≈ 88.7 µM) | 8.6 | > 200 | Active | Dose-dependent effect | –
O=C(/C=C/c1ccc(N2CCCCC2)cc1)c1ccc(O)cc1O | > 200 | > 200 | 3.13 (≈ 9.68 µM) | 25 (≈ 77.3 µM) | > 1000 | 500 | 100 (≈ 309 µM) | 3.13 (≈ 9.68 µM) | 12.5 (≈ 38.7 µM) | > 200 | > 500 | 16.7 (≈ 51.6 µM) | 5.3 | 100 (≈ 309 µM) | Active | Dose-dependent effect | LCK (Staphylococcus aureus [14]): <=3
CCCCCCOc1ccccc1/C=C/C(=O)c1ccc(O)cc1O | > 200 | > 200 | 3.13 (≈ 9.19 µM) | 1.56 (≈ 4.58 µM) | > 1000 | 60 | > 200 | 0.78 (≈ 2.29 µM) | > 200 | > 200 | > 500 | 7.2 (≈ 21.2 µM) | 9.2 | > 200 | – | – | –
CCCCCCCCOc1ccccc1C1CC(=O)c2ccc(O)cc2O1 (stereo unspecified) | > 200 | > 200 | 12.5 (≈ 33.9 µM) | 1.56 (≈ 4.23 µM) | > 1000 | > 1000 | > 200 | 3.13 (≈ 8.49 µM) | > 200 | > 200 | > 500 | 17 (≈ 46.1 µM) | 5.4 | > 200 | – | – | –
CC[C@H](C)C(=O)c1c(O)cc(O)cc1OC/C=C(\C)CCC=C(C)C [OLYMPICIN A] | > 200 | > 200 | – | – | – | 30 | – | 1.56 (≈ 4.5 µM) | – | > 200 | > 500 | – | – | – | Active | Dose-dependent effect | –
CCCCCCOc1ccccc1C1CC(=O)c2ccc(O)cc2O1 (stereo unspecified) | > 200 | > 200 | 1.56 (≈ 4.58 µM) | 50 (≈ 147 µM) | > 1000 | > 1000 | > 200 | 1.56 (≈ 4.58 µM) | 1.56 (≈ 4.58 µM) | > 200 | > 500 | 24.5 (≈ 72 µM) | 15.7 | > 200 | – | – | –
N#CC(C#N)=NNc1cccc(Cl)c1 [CARBONYL CYANIDE M-CHLOROPHENYLHYDRAZONE] | – | – | – | – | – | – | – | – | – | – | – | – | – | – | – | – | MIC (Staphylococcus aureus [11]): 6.25 µg/mL (≈ 30.5 µM)
CCCCCCCC1CC(=O)c2c(O)cc(O)cc2O1 (stereo unspecified) | > 200 | > 200 | 12.5 (≈ 44.9 µM) | 200 (≈ 719 µM) | > 1000 | 120 | 50 (≈ 180 µM) | 3.13 (≈ 11.2 µM) | 1.56 (≈ 5.6 µM) | > 200 | > 500 | 33 (≈ 119 µM) | 10.5 | 150 (≈ 539 µM) | – | – | –
CC1(C)C2CC=C(/C=C/C(=O)c3ccc(O)cc3O)C1C2 (stereo unspecified) | > 200 | > 200 | 1.56 (≈ 5.49 µM) | 3.13 (≈ 11 µM) | – | 60 | 100 (≈ 352 µM) | 1.56 (≈ 5.49 µM) | 1.56 (≈ 5.49 µM) | > 200 | > 500 | 6.9 (≈ 24.3 µM) | 4.4 | > 200 | Active | Dose-dependent effect | LCK (Staphylococcus aureus [15]): >6; MIC (Staphylococcus aureus [11]): 1.56 µg/mL (≈ 5.49 µM); LCK (Staphylococcus aureus [16]): 3
